Most compounds without a hit are left out; they make up all but 2.5% or so of the library.
AF4-AF9 inh – inhibitors of AF4 peptide binding to AF9, primary screen, biochemical, AlphaScreen, biotin-AF4 peptide, FLAG-AF9, single point. 350,000 tested, 0.47% active. inhibition, % at 10 µM;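 active means every replicate reaching a set inhibition limit, whatever the replicate mean, cut at about 25% in these data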;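 further: 0% = plate neutral control median and 100% = total signal loss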
Target sequence (P42568 whole entry, looked up): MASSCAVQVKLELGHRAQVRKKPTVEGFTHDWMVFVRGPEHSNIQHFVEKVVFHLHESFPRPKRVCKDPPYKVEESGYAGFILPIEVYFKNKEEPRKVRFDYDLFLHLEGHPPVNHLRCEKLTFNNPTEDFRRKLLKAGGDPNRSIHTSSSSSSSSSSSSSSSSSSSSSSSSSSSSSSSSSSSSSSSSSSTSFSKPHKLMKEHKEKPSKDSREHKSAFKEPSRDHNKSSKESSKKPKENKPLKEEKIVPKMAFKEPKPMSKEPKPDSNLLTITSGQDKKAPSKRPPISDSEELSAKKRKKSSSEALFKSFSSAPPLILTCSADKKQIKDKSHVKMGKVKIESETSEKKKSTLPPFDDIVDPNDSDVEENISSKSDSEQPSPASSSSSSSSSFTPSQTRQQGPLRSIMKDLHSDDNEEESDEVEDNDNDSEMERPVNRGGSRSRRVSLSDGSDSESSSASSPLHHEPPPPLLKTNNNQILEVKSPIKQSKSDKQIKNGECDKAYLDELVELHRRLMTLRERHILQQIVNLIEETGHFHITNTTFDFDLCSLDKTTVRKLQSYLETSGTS
PAX8 inh HTS – inhibitors of PAX8-driven TPO luciferase reporter, primary screen, RMG-I cells, single concentration; SteadyGlo, 24 h; inhibition, % at 12.6 µM; 360,000 tested, 1.2% active; AID 652154, 2013;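 active means mean replicate inhibition at least 60% with every replicate also reaching 60%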;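 further: luciferase light reporting Pax8 driven TPO promoter activity; plate controls were median of neutral control wells for no effect and mitoxantrone controls for full effect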
N-glyco inh – increase of ERlucT glycosylation luciferase signal, primary screen, N-linked glycosylation inhibitor project, D54 ERlucT cells, luminescence, set 2. D54 ERlucT glycosylation luciferase reporter, 24 h; percent of 100 nM tunicamycin response. reporter increase, % at 12.5 µM. 360,000 tested, 0.23% active;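 active means mean luciferase reporter signal, scaled so untreated is 0 and the glycosylation-blocking control 100, at or above a set limit in every replicate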;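 further: luciferase carries N-glycosylation sites so blocking glycosylation raises the light; 0% = median of neutral control wells and 100% = median of 100 nM tunicamycin wells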
FN deposition inh – inhibitors of fibronectin matrix deposition, primary screen, AH1F cells, Alexa488-fibronectin fluorescence, plate reader; AID 743247, 2014; inhibition, % at 12.6 µM; 350,000 tested, 0.086% active; AH1F fibroblasts, overnight;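 active means mean inhibition across replicates of 30% or more, regardless of how many single replicates reach that level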;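 further: positive control wells lacked labelled fibronectin entirely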
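test system = AH1F fibroblasts assembling fluorescent fibronectin matrix | quantity = 10000 AH1F cells per well | buffer or medium = DMEM plus 2% serum, read in PBS | doses = single dose, pinned | incubation = 1 h cell attachment, overnight exposure to compound and label | detection = fluorescence at 485 nm excitation, 525 nm emission | read-out basis = inhibition from reduced deposited-fibronectin fluorescence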
EWS-Fli inh – EWS/Fli-driven NR0B1 reporter inhibitors, primary screen, A673 cells, NR0B1 luciferase, luminescence, MLPCN library. 350,000 tested, 0.67% active. inhibition, % at 12.6 µM. viability-normalised;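 active means mean inhibition of at least 50% after viability correction, with every replicate also passing that limit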;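 further: firefly luciferase signal divided by Alamar Blue viability fluorescence both relative to DMSO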
HIV Env fusion – inhibitors of HIV-1 Env-driven cell-cell fusion, primary screen, HeLa-JRFL effector, CEM21 target cells, luciferase; inhibition, % at 12.3 µM; 360,000 tested, 1.1% active;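 active means mean replicate inhibition score of at least 50 and every replicate individually at or above 50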;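 further: 0% = plate neutral controls and 100% = maraviroc near 300 nM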
Starred values were filed as active, the others as inactive; ? = inconclusive; . = not tested or not shown; ! = a repeat was not active; [ ] = dose if it differs, or a comment.

SMILES	AF4-AF9 inh	PAX8 inh HTS	N-glyco inh	FN deposition inh	EWS-Fli inh	HIV Env fusion
N#CCC(CNc1ncc(C(F)(F)F)cc1Cl)OC(=O)c1ccc(Cl)cc1Cl (stereo not drawn)	-2	.	30*	.	21	.
Fc1ccc2cnc(-c3ccccc3)c(-c3ccc(C(F)(F)F)cc3)c2c1	0	10	-2	-14	0	31
Cc1noc(C)c1S(=O)(=O)N(C)C[C@@H]1OCCCC[C@@H](C)Oc2ccc(NC(=O)Nc3ccc(C(F)(F)F)cc3)cc2C(=O)N([C@H](C)CO)C[C@H]1C	-3	.	.	.	14	83*[16.7 µM]
Cc1ccc2c(c1)[C@H]1[C@H](CO2)[C@H](c2ccccc2)[C@]2(C)C(=O)N(CC3CCCO3)CC(=O)N12 (stereo partly drawn)	5	5	0	-12	-4	110*
C[C@@H]1CN([C@H](C)CO)C(=O)Cc2cc(NC(=O)Nc3ccc(F)cc3)ccc2O[C@H]1CN(C)S(=O)(=O)c1cn(C)cn1	.	5	.	.	-11	9[16.7 µM]
C[C@@H]1CCCCO[C@@H](CN(C)C(=O)CCC(F)(F)F)[C@H](C)CN([C@@H](C)CO)C(=O)c2cc(NS(C)(=O)=O)ccc2O1	.	-18	.	.	1	-3[16.7 µM]
CCCCCCCCCCOC(=O)Cn1c(COc2ccccc2OC)[n+](C)c2ccccc21	19	70*	15	1	57*	86*
O=C(O)C1CCCCC1C(=O)NCc1ccccc1 (stereo not drawn)	.	.	-1	0	.	-30
CN(Cc1ccccc1F)c1ncnc2sccc12	-4	7	-5	6	2	11
COc1ccc(S(=O)(=O)Nc2ccc3c(c2)C(=O)N([C@@H](C)CO)C[C@@H](C)[C@H](CN(C)S(=O)(=O)c2cn(C)cn2)OCCCC[C@@H](C)O3)cc1	-1	-26	.	.	-4	-4[16.7 µM]
CCc1nc(C)cn1S(=O)(=O)c1ccc([N+](=O)[O-])cc1	-2	-6	0	0	-1	-5
O=C(O)COc1ccc(-c2nccc(-c3ccccn3)n2)cc1	1	-2	-3	6	53*	22
C[C@@H]1CN([C@@H](C)CO)S(=O)(=O)c2ccc(-c3cccc(C#N)c3)cc2O[C@H]1CN(C)Cc1ccccn1	1	18	.	10	29	17[16.7 µM]
CC1(Cc2ccccc2OC(F)(F)F)C(=O)Nc2ccc(OC(F)(F)F)cc21 (stereo not drawn)	?	14	-4	.	7	19
C[C@@H]1CCCCO[C@@H](CN(C)Cc2ccc(C(F)(F)F)cc2)[C@H](C)CN([C@H](C)CO)C(=O)c2cc(NS(=O)(=O)c3cccs3)ccc2O1	4	89*	.	.	9	?
CC(C)CC#Cc1ccc2c(c1)O[C@@H](CN(C)S(=O)(=O)c1ccc(F)cc1)[C@@H](C)CN([C@H](C)CO)S2(=O)=O	-1	55	.	-3	24	62*[16.7 µM]
CC(C)(C)NC(=O)C(c1ccc(F)cc1)N(Cc1ccco1)C(=O)c1csnn1 (stereo not drawn)	.	15	-1	-4	.	4
CCS(=O)(=O)Nc1ccc2c(c1)C(=O)N(C)[C@H]1CC[C@H](CC(=O)Nc3ccccc3C)O[C@@H]1CO2	-1	.	.	0	-5	7[16.7 µM]
O=C(C1CCCC1)N1CC[C@@H]2[C@H](CO)Nc3ccc(C#Cc4ccc(F)cc4)cc3[C@@H]21	7	-1	.	6	6	38[16.7 µM]
COc1ccc(OC)c(C2(O)CSC(=Nc3cccnc3)N2Cc2ccco2)c1 (stereo not drawn)	-2	13	-2	5	-2	22
Cc1noc(C)c1S(=O)(=O)Nc1ccc2c(c1)CC(=O)N([C@@H](C)CO)C[C@@H](C)[C@H](CN(C)Cc1ccc(Cl)c(Cl)c1)O2	2	88*	.	7	17	85*[16.7 µM]
CC(C)C[C@H](NC(=O)c1nc[nH]c1C(=O)NCC(=O)OC(C)(C)C)C(=O)OC(C)(C)C	5	9	-2	3	3	-4
Cc1nn(C)c2ncc(C(=O)c3ccccc3O)cc12	2	13	-4	5	-2	7
Cc1ccccc1-c1cnc2c(c1)C(=O)N([C@H](C)CO)C[C@H](C)[C@H](CN(C)C(=O)CN(C)C)O2	1	.	.	6	12	-15[16.7 µM]
